# Kir21 inh: inhibitors of mouse Kir2.1 inward-rectifier potassium channel; Inward rectifier potassium channel 2 (Mus musculus), P35561; HEK293-Kir2.1, FluxOR thallium flux fluorescence; active compounds read low; B-score at 10 µM; 310,000 tested, 0.85% active; AID 1672, 2009;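 active = fluorescence ratio B-score at or below minus 3 SD of library scores, with starting-brightness B-score within 2 SD, cut at about -4.2 in these data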;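 also: channel flux triggered by added potassium and thallium sulfate stimulus; B-score of peak minus minimum fluorescence over baseline after thallium stimulus; more negative B-score means stronger Kir2.1 block with less thallium influx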
# KCNK3 block: human KCNK3 channel inhibitors, primary screen, CHO cells, FluxOR thallium flux, B-score. FluxOR fluorescence; active compounds read low. B-score at 10 µM. 340,000 tested, 0.84% active. Potassium channel subfamily K member 3 (Homo sapiens), O14649;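 active = B-score under library mean minus 4 SD, starting fluorescence ratio at most library mean plus 5 SD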;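 also: more negative B-score means stronger inhibition of thallium flux through KCNK3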
# KCNQ1 pot: potentiators or activators of KCNQ1 channel, primary screen, cell-based, thallium flux, high-throughput; Potassium voltage-gated channel subfamily KQT member 1 (Homo sapiens), P51787; CHO-K1 KCNQ1, thallium flux FluxOR fluorescence; active compounds read high; B-score at 10 µM; 310,000 tested, 0.35% active;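 active = fluorescence ratio B-score, a plate-corrected score, at least three library SD, with initial intensity B-score within 5 SD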
#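 System: Stable KCNQ1 CHO-K1 line | Incubation: 90 min dye loading and 20 min compound exposure, both at room temperature | Measure: Ratio B score | Medium: Assay buffer for compound exposure, DMSO matched across wells | Compound dosing: Single-concentration screen | Probe or stimulus: K+/Tl+ depolarizing stimulus | Measured by: Kinetic FluxOR fluorescence, 10 s baseline plus 110 s post-stimulus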
# KCNK9 block: KCNK9 potassium channel inhibitors, primary screen, HEK293 cells, thallium flux; Potassium channel subfamily K member 9 (Homo sapiens), Q9NPC2; FluxOR thallium flux fluorescence; active compounds read low; B-score at 10 µM; 310,000 tested, 1.2% active;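 active = ratio B-score over 3 SD below the library mean, with starting fluorescence within 5 SD of its mean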;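 also: negative B-score means less thallium flux so channel inhibition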
# KCNQ1 block: inhibitors of human KCNQ1 channel, primary screen, cell-based, thallium flux, high-throughput; Potassium voltage-gated channel subfamily KQT member 1 (Homo sapiens), P51787; CHO-K1 KCNQ1, FluxOR thallium flux fluorescence; active compounds read high; B-score at 10 µM; 310,000 tested, 1.3% active; AID 2642, 2010;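 active = compounds whose thallium flux B-score, printed positive for inhibition, exceeds three library SD while starting fluorescence stays within three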;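 also: channel opened by potassium depolarization with thallium stimulus after 20 min compound exposure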
# hERG rescue: hERG rescue from dofetilide block, primary screen, cell-based, CHO-hERG, FluxOR thallium flux, dofetilide IC70. 310,000 tested, 0.51% active. dofetilide IC70 present. activation (rescue from dofetilide block), less the hit threshold, % at 10 µM. Voltage-gated inwardly rectifying potassium channel KCNH2 (Homo sapiens), Q12809;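 active = activation above the mean of controls blocked by dofetilide plus 5 SD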;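 also: thallium influx through hERG after potassium depolarization seen as dye fluorescence rise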
# KCNQ1 inh valid: KCNQ1 potassium channel inhibitors, confirmation, cell-based, Tl flux, duplicate | shares compounds with KCNQ1 block | KCNQ1 cell line, FluxOR thallium flux fluorescence | inhibition, % at 10 µM | 1,600 tested, 93% active;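 active = primary screen active, with duplicate mean exceeding buffer control mean plus 3 SD of buffer wells, cut at about 28% in these data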;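 also: 0% = buffer control ratio and 100% = XE991 inhibitor control ratio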
# CHO Tl flux: thallium flux effects in parental CHO cells, counter-screen for KCNQ1 inhibitor project, cell-based, Tl flux. 1,600 tested, 21% active. shares compounds with KCNQ1 block. fluorescence ratio (Tl flux) at 10 µM. parental CHO-K1, FluxOR thallium flux fluorescence ratio; active compounds read low; zero means no signal rise above baseline. AID 588366, 2011;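 active = mean of duplicate thallium-flux fluorescence ratios in parental host cells more than 5 SD below the buffer control mean, cut at about 0.38 in these data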;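 also: ratio is peak minus minimum fluorescence divided by baseline fluorescence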
# KCNQ1 APC inh: KCNQ1 channel inhibitors, confirmation, orthogonal assay, cell-based, automated electrophysiology | shares compounds with KCNQ1 block | KCNQ1-CHO cells, automated patch clamp current | calls only at 10 µM | 490 tested, 20% active;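 active = KCNQ1 current drop exceeding 3 SD of negative control wells, seen in both duplicate runs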;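 also: steady state current during a 2 s step from -80 to +40 mV; negative values mean current inhibition and positive values mean potentiation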
# KCNQ2 spec: KCNQ2 channel inhibition, selectivity assay for KCNQ1 inhibitor project, cell-based; 1,600 tested, 71% active; KCNQ2 cells, FluxOR thallium flux fluorescence; inhibition, % at 10 µM; shares compounds with KCNQ1 block;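 active = mean percent inhibition of the KCNQ2 thallium signal more than 5 SD above the buffer-only control wells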;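 also: KCNQ2 expressed in CHO cells; 0% = buffer control wells and 100% = XE-991 inhibitor control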
# KCNQ1 KCNE1 spec: KCNQ1/KCNE1 channel inhibition, selectivity assay for KCNQ1 inhibitor project, CHO-K1 cells, thallium flux, FluxOR; inhibition, % at 10 µM; shares compounds with KCNQ1 block; FluxOR thallium flux fluorescence; 1,600 tested, 77% active;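 active = mean percent inhibition of duplicate wells above the buffer-only control mean plus 3 SD of those controls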;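 also: 0% = buffer only wells and 100% = XE-991 inhibitor control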
# Target sequence (P51787 whole entry, looked up): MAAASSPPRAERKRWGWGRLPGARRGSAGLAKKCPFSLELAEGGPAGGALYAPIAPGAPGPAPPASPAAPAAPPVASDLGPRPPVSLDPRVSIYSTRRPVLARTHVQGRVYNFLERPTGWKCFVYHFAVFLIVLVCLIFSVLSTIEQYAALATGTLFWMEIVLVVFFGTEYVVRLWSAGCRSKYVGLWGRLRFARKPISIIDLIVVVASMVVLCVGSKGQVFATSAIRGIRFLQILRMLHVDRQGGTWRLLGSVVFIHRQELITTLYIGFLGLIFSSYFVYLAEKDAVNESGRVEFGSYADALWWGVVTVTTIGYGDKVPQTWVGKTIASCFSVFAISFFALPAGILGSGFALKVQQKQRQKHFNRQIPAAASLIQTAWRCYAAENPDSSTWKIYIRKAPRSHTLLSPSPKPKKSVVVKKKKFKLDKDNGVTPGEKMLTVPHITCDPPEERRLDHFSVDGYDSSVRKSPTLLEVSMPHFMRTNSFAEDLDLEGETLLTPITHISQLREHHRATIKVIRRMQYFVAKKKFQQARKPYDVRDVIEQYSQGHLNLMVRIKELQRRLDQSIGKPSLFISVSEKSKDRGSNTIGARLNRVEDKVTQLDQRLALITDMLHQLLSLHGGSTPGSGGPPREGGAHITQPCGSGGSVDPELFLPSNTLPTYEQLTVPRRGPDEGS
# Starred values were filed as active, the others as inactive; i = inactive; . = no result given; + = active, no number. A selection: hits, their analogues and other compounds. The true share with any hit is near 3.8%.
SMILES,Kir21 inh,KCNK3 block,KCNQ1 pot,KCNK9 block,KCNQ1 block,hERG rescue,KCNQ1 inh valid,CHO Tl flux,KCNQ1 APC inh,KCNQ2 spec,KCNQ1 KCNE1 spec
NCC12CC3CC(C1)CC(c1ccc(Br)cc1)(C3)C2,-9.46*,i,i,i,6*,-16.7,66.0*,0.43,.,i,124.0%*
COc1ccc2noc3c2c1C(=O)c1ccccc1-3,-15.9,i,i,i,23*,-49.9,+,0.0045*,.,i,i
Cn1nccc1NC(=O)CC1(CC(=O)O)CCCCC1,0.05,i,i,i,i,-13.1,.,.,.,.,.
O=C(Nc1ncc([N+](=O)[O-])s1)c1ccc2c(c1)OCO2,0.54,i,i,i,i,-6.5,.,.,.,.,.
CCOc1ncccc1C(=O)OCC(=O)NC(=O)NC(C)C,-2.47,i,i,i,8*,-11.8,0.0,0.507,.,i,i
O=C(NC1CCCCC1)C(c1ccco1)N(Cc1ccco1)C(=O)c1ccco1 (configuration not stated),1.58,i,i,i,7*,-7.1,96.0*,0.41,+,70.3%*,112.5%*
CC(Sc1ccc(Cl)cc1)C(=O)Nc1ccc2c(c1)OCO2 (configuration not stated),-0.31,i,i,i,i,-7.5,.,.,.,.,.
COc1ccc(C2CC(=O)c3cnc(N4CCN(Cc5ccccc5)CC4)nc3C2)cc1 (configuration not stated),-0.58,i,i,i,6*,-6.3,67.5*,0.42,.,102.0%*,105.0%*
CCCc1nnc(SCC(=O)Nc2nc(C)cs2)n1CCOC,1.6,i,i,i,i,-2.9,.,.,.,.,.
CCN1C(=O)/C(=C\c2ccncc2)SC1=S,-0.66,i,i,i,i,-3.5,.,.,.,.,.
Cc1cc(C(=O)Nc2ccc([N+](=O)[O-])cn2)cs1,-0.32,i,i,i,i,3.2,.,.,.,.,.
Cc1noc(-c2ccc(C(F)(F)F)cc2)c1NC(=O)Nc1ccc(Cl)cc1,-0.91,i,i,i,i,-11.7,.,.,.,.,.
CCCCOc1ccc(Cc2c(Cl)nc(SC)nc2N2CCOCC2)cc1,-1.27,i,i,i,7*,-20.7,63.0*,0.391,.,102.0%*,68.0%*
COc1ccc(-c2cn[nH]c2-c2ccc(OCc3ccccc3)cc2O)cc1,0.72,i,i,-6.73*,7*,-8.7,107.0*,0.426,i,91.3%*,129.5%*
O=C(CCN1C(=O)C2C3CCC(C3)C2C1=O)Nc1ccc(F)cc1 (configuration not stated),2.76,i,i,i,i,-4.0,.,.,.,.,.
CCOc1ccc(CCNC(=O)CCS(=O)(=O)c2ccc(Cl)cc2)cc1OCC,-0.14,i,i,i,i,-10.6,.,.,.,.,.
COc1ccc(-c2csc(NC(=O)CSc3nc(SC)ns3)n2)cc1,-1.31,i,i,i,9*,-18.6,114.0*,0.427,i,65.7%*,116.5%*
O=C(NCC1(c2ccccc2)CCCC1)c1cccc(Br)c1,0.91,i,i,i,6*,-12.5,106.5*,0.408,+,112.0%*,147.0%*
O=C(COC(=O)c1ccccc1Cc1ccccc1)Nc1ccc(SC(F)F)cc1,0.76,i,i,i,7*,-8.0,86.5*,0.407,.,127.7%*,101.0%*
Cc1cc(C2(c3ccc(O)c(C)c3)C(=O)Nc3ccccc32)ccc1O,0.32,i,i,i,7*,-6.3,0.0,0.472,.,i,i
O=c1c2c(nc3n1CCCCC3)-c1ccccc1CC21CCCC1,0.56,i,i,i,8*,-1.5,122.0*,0.411,i,115.3%*,150.5%*
COCC(=O)OCC(=O)Nc1ccccc1-c1ccccc1,0.35,i,i,i,i,-5.6,.,.,.,.,.
Cc1nonc1NC(=O)CSc1nnc(-c2ccoc2C)n1-c1cccc(Cl)c1,-2.73,i,i,i,7*,-12.7,33.5*,0.428,.,70.3%*,67.5%*
COc1ccc(Nc2nc(N3CCCCC3)nc3ccccc23)c(OC)c1,-6.96*,i,i,i,12*,-17.1,98.5*,0.428,i,89.7%*,94.5%*
CSc1nc2c(c(=O)[nH]1)C(c1ccc(C(F)(F)F)cc1)CC(=O)N2 (configuration not stated),0.07,i,i,i,i,-5.0,.,.,.,.,.
Cc1cccc(C(=O)Nc2sc(C(=O)N3CCCC3)c(C)c2C#N)c1,0.94,i,i,i,i,-7.1,.,.,.,.,.
Cc1ccccc1CSCCNC(=S)Nc1ccccc1,-0.14,i,i,i,8*,-13.8,62.5*,0.519,.,82.0%*,72.0%*
Fc1ccc(CCNC(=S)Nc2ccc(F)c(Cl)c2)cc1,-3.66,i,i,i,9*,-24.9,48.5*,0.582,.,i,i

# Assay outcomes: PubChem, Johns Hopkins Ion Channel Center
